Data on 8 compounds can be found in ChEMBL document CHEMBL1154567, “New lanostanoids of Ganoderma tsugae” (2000).

Structures are written as SMILES. In brackets after ≈: the same amount, converted by molar mass. Numbered stars: 1 amine (or outer) side, 2 acyl side, 3 side chain; on linkers, the order of the positions; unused ones are H or OH. Bridge positions count the residues as written; N and C are the ends. Square brackets hold non-standard residues; d marks the D form. Peptide text beside a SMILES is read from it. I, II: the chains in the order shown. Actinocin(1to9) = Cc1c2oc3c(C)ccc(C(=O)[*:2])c3nc-2c(C(=O)[*:1])c(N)c1=O; NMeV = CN[C@H](C(=O)O)C(C)C; Sar = CNCC(=O)O

Holding throughout (format): functional
Experiment [1] is described as follows: Cytotoxicity against human PLC/PRF/5 cells after 6 days by MTT assay. The following applies: PLC-PRF-5, 144 h, read-out: ED50 (the source's name). The gist of the method:
(§1)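 Human lines (hepatoma PLC/PRF/5, T24, cervical carcinoma HT-3 and SiHa) were kept in DMEM with 10% FBS, 2 mM L-glutamine and penicillin/streptomycin, plus 10 mM HEPES pH 7.3, at 37 °C in CO2. Cells at 1-3 × 10³/100 µL had 6 h to attach, then fresh medium with graded drug concentrations was added for 6 days. Survival was read by 4 h MTT (1 mg/mL in PBS, 10 µL) at 37 °C, with DMSO solubilization.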
A general note: Formazan colour is commonly taken as a measure of viable cells.

Experiment [2] has as its system T-24. Nature of the experiment: Cytotoxicity against human T24 cells after 6 days by MTT assay. The following applies: T-24, 144 h, read-out: ED50 (the source's name). The gist of the method:
as §1

Experiment [3] concerns HT-3. The experiment can be described thus: Cytotoxicity against human HT3 cells after 6 days by MTT assay. The following applies: HT-3, 144 h, read-out: ED50 (the source's name). The gist of the method:
as §1

Experiment [4] deals with SiHa. The experiment can be described thus: Cytotoxicity against human SiHa cells after 6 days by MTT assay. To be noted: 144 h, read-out: ED50 (the source's name). The method in brief:
as §1

For experiment [5], the system named is Ca-Ski. Nature of the experiment: Cytotoxicity against human CaSKi cells after 6 days by MTT assay. The following applies: 144 h, read-out: ED50 (the source's name). The gist of the method:
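CaSki (human cervical carcinoma) kept in DMEM with 10% FBS, 2 mM L-glutamine and penicillin/streptomycin. For the assay, 1-3 × 10³ cells/100 µL were seeded and left 6 h to attach. Medium was then replaced with fresh medium holding a range of drug concentrations, plus 10 mM HEPES pH 7.3, at 37 °C in CO₂. After 6 days, MTT (1 mg/mL in PBS) was added for 4 h. Formazan was dissolved in DMSO.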

Experiment [6] is described as follows: Cytotoxicity against mouse 212 cells after 6 days by MTT assay. To be noted: 144 h, read-out: ED50 (the source's name). The method in brief: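 The 212 line is an inducible Ha-ras-transformed NIH/3T3 line. It was grown in alpha MEM with 10% calf serum and antibiotics, plus 10 mM HEPES pH 7.3, at 37 °C in CO2. Cells were seeded at 1-3 × 10³/100 µL and allowed 6 h to attach. Medium was then swapped for fresh medium carrying various drug concentrations for 6 days. MTT (10 µL of 1 mg/mL) was added for 4 h at 37 °C, and formazan was dissolved in DMSO.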

`CC(C)=CCC[C@@H](C(=O)O)[C@H]1CC[C@@]2(C)C3=C(CC[C@]12C)[C@@]1(C)CCC(=O)C(C)(C)[C@@H]1CC3`: the EC50 was 12.1 µg/mL (≈ 26.6 µM) in experiment [1]; 8.2 µg/mL (≈ 18 µM) in experiment [2]; 6.9 µg/mL (≈ 15.2 µM) in experiment [3]; 5.1 µg/mL (≈ 11.2 µM) in experiment [4]; 7.2 µg/mL (≈ 15.8 µM) in experiment [5].

In the case of `CC(=O)O[C@H]1CC[C@]2(C)C3=C(CC[C@H]2C1(C)C)[C@]1(C)CC[C@H]([C@@H](CCC=C(C)C)C(=O)O)[C@@]1(C)CC3` [ACETYL TRAMETENOLIC ACID], the values for the EC50 in experiment [1], in experiment [2] and in experiment [5] were 9.2 µg/mL (≈ 18.4 µM), 5.8 µg/mL (≈ 11.6 µM) and 3.9 µg/mL (≈ 7.82 µM), respectively.

`Cc1c2oc3c(C)ccc(C(=O)N[C@@H]4C(=O)N[C@H](C(C)C)C(=O)N5CCC[C@H]5C(=O)N(C)CC(=O)N(C)[C@@H](C(C)C)C(=O)O[C@@H]4C)c3nc-2c(C(=O)N[C@@H]2C(=O)N[C@H](C(C)C)C(=O)N3CCC[C@H]3C(=O)N(C)CC(=O)N(C)[C@@H](C(C)C)C(=O)O[C@@H]2C)c(N)c1=O` [DACTINOMYCIN] (I: T[dV]P[Sar][NMeV] / II: T[dV]P[Sar][NMeV]; ester I:1-I:C, II:1-II:C; linker I:N-II:N via Actinocin(1to9)): the EC50 turned out to be 0.0014 µg/mL (≈ 0.00112 µM) in experiment [1], 0.0015 µg/mL (≈ 0.00119 µM) in experiment [2] and 0.0019 µg/mL (≈ 0.00151 µM) in experiment [5].

In the case of `CC(C)=CCC[C@@H](C(=O)O)[C@H]1CC[C@@]2(C)C3=C(CC[C@]12C)[C@@]1(C)CC[C@H](O)C(C)(C)[C@@H]1CC3` [TRAMETENOLIC ACID], the EC50 in experiment [2] turned out to be 4.4 µg/mL (≈ 9.63 µM); in experiment [3] it was 3.5 µg/mL (≈ 7.66 µM); in experiment [4], 5.5 µg/mL (≈ 12 µM); in experiment [5] it was 6.2 µg/mL (≈ 13.6 µM).

As to `CC(=O)O[C@@H]1CC[C@]2(C)C3=C(CC[C@H]2C1(C)C)[C@]1(C)CC[C@H]([C@@H](CCC=C(C)C)C(=O)O)[C@@]1(C)CC3` [TSUGARIC ACID A], the values for the EC50 in experiment [1] and in experiment [2] were 6.8 µg/mL (≈ 13.6 µM) and 3.1 µg/mL (≈ 6.22 µM), respectively.

On to `C=C(C)C(C)CC[C@@H](C(=O)O)[C@H]1[C@H](O)C[C@@]2(C)C3=C(CC[C@]12C)[C@@]1(C)CC[C@H](OC(C)=O)C(C)(C)[C@@H]1CC3` (stereo not given in full) [TSUGARIC ACID B], for which the EC50 in experiment [6] is 10.3 µg/mL (≈ 19.5 µM).

As to `CC(=O)O[C@@H]1CC[C@]2(C)C3=C(CC[C@H]2C1(C)C)[C@]1(C)CC[C@H]([C@@H](CCC=C(C)C)C(=O)O[C@@H]2O[C@H](CO)[C@@H](O)[C@H](O)[C@H]2O)[C@@]1(C)CC3` [TSUGARIOSIDE A], the results for the EC50 in experiment [2], in experiment [3] and in experiment [4] were 1.73 µg/mL (≈ 2.62 µM), 6.8 µg/mL (≈ 10.3 µM) and 8.4 µg/mL (≈ 12.7 µM), respectively.

On to `C=C(C)/C(C)=C\C[C@@H](C(=O)O[C@@H]1OC[C@@H](O)[C@H](O)[C@H]1O)[C@H]1CC[C@@]2(C)C3=C(CC[C@]12C)[C@@]1(C)CC[C@@H](OC(C)=O)C(C)(C)[C@@H]1CC3` [TSUGARIOSIDE C], for which the EC50 in experiment [1] is 6.5 µg/mL (≈ 10.1 µM); in experiment [2], 8.6 µg/mL (≈ 13.4 µM); in experiment [3] it was 7.2 µg/mL (≈ 11.2 µM); in experiment [4], 9.5 µg/mL (≈ 14.8 µM).
